Data taken from ChEMBL document CHEMBL1146459, “Production of biologically active taxoids by a callus culture of Taxus cuspidata” (2004).

Experiments:
[1] = Reversal of multidrug resistance in human 2780AD cells assessed as [3H]vincristine accumulation at 0.1 ug/mL after 2 hrs relative to control; type: functional, A2780 ADR
How it was run: (§1)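 Multidrug-resistant human ovarian cancer 2780AD cells were exposed to taxoids at 0.1, 1 or 10 µg/mL. Radiolabelled vincristine accumulated in the cells was measured as dpm/well, using means of triplicate determinations. Results are expressed as % of vincristine accumulated relative to the control experiment. They were also scored on a seven-level index according to the range of relative accumulation.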

[2] = Reversal of multidrug resistance in human 2780AD cells assessed as [3H]vincristine accumulation at 1 ug/mL after 2 hrs relative to control; type: functional, A2780 ADR; how it was run: as §1
[3] = Reversal of multidrug resistance in human 2780AD cells assessed as [3H]vincristine accumulation at 10 ug/mL after 2 hrs relative to control; type: functional, A2780 ADR; how it was run: as §1
[4] = Growth inhibition of human BSY1 cells after 48 hrs by SRB assay; type: functional; conditions: BSY-1, 48 h
[5] = test system: SF-268; assay: Growth inhibition of human SF268 cells after 48 hrs by SRB assay; type: functional; conditions: SF-268, 48 h
[6] = test system: SNB-75; assay: Growth inhibition of human SNB75 cells after 48 hrs by SRB assay; type: functional; conditions: SNB-75, 48 h
[7] = test system: HCC 2998; assay: Growth inhibition of human HCC2998 cells after 48 hrs by SRB assay; type: functional; conditions: HCC 2998, 48 h
[8] = test system: HT-29; assay: Growth inhibition of human HT-29 cells after 48 hrs by SRB assay; type: functional; conditions: HT-29, 48 h
[9] = test system: HCT-116; assay: Growth inhibition of human HCT116 cells after 48 hrs by SRB assay; type: functional; conditions: HCT-116, 48 h
[10] = test system: NCI-H226; assay: Growth inhibition of human NCI-H226 cells after 48 hrs by SRB assay; type: functional; conditions: NCI-H226, 48 h
[11] = test system: NCI-H522; assay: Growth inhibition of human NCI-H522 cells after 48 hrs by SRB assay; type: functional; conditions: NCI-H522, 48 h
[12] = test system: LOX IMVI; assay: Growth inhibition of human LOXIMVI cells after 48 hrs by SRB assay; type: functional
[13] = test system: OVCAR-4; assay: Growth inhibition of human OVCAR4 cells after 48 hrs by SRB assay; type: functional; conditions: OVCAR-4, 48 h
[14] = test system: OVCAR-8; assay: Growth inhibition of human OVCAR8 cells after 48 hrs by SRB assay; type: functional; conditions: OVCAR-8, 48 h
[15] = test system: SK-OV-3; assay: Growth inhibition of human SKOV3 cells after 48 hrs by SRB assay; type: functional; conditions: SK-OV-3, 48 h
[16] = Growth inhibition of human RXF631L cells after 48 hrs by SRB assay; type: functional; conditions: RXF 631, 48 h
[17] = Growth inhibition of human MKN1 cells after 48 hrs by SRB assay; type: functional; conditions: MKN-1, 48 h
[18] = test system: MKN-28; assay: Growth inhibition of human MKN28 cells after 48 hrs by SRB assay; type: functional; conditions: MKN-28, 48 h
[19] = test system: MKN-74; assay: Growth inhibition of human MKN74 cells after 48 hrs by SRB assay; type: functional; conditions: MKN-74, 48 h
[20] = test system: DU-145; assay: Growth inhibition of human DU145 cells after 48 hrs by SRB assay; type: functional; conditions: DU-145, 48 h
[21] = test system: PC-3; assay: Growth inhibition of human PC3 cells after 48 hrs by SRB assay; type: functional; conditions: PC-3, 48 h
[22] = read-out: LC50 (the source's name)
[23] = read-out: pLC50 (the source's name) (converted)

Work on `C=C1[C@@H](OC(C)=O)CC[C@]2(C)[C@@H]1C[C@@H]1C[C@H](OC(C)=O)C(C)=C([C@@H](O)[C@@H]2OC(=O)/C=C/c2ccccc2)C1(C)C` yielded an Activity [1] of 162%, an Activity [2] of 399% and an Activity [3] of 648%. The GI50 ([4]; read-out: GI50) was 6.9 µM, the TGI ([4]; read-out: TGI) was 82 µM and the GI50 ([4]; read-out: pGI50 (converted)) was 6.92 µM. The TGI ([4]; read-out: pTGI (converted)) was 87.1 µM, the GI50 ([5]; read-out: GI50) was 43 µM and the CC50 [5, 22] was 100 µM. It also gave a TGI ([5]; read-out: TGI) of 100 µM, a GI50 ([5]; read-out: pGI50 (converted)) of 10.7 µM and a CC50 [5, 23] of 100 µM. The TGI ([5]; read-out: pTGI (converted)) was 100 µM, the GI50 ([6]; read-out: GI50) was 7.3 µM and the CC50 [6, 22] was 100 µM. For the same compound, the TGI ([6]; read-out: TGI) was 68 µM, the GI50 ([6]; read-out: pGI50 (converted)) was 7.24 µM and the CC50 [6, 23] was 100 µM. It also gave a TGI ([6]; read-out: pTGI (converted)) of 67.6 µM, a GI50 ([7]; read-out: GI50) of 26 µM and a CC50 [7, 22] of 100 µM. The TGI ([7]; read-out: TGI) was 100 µM, the GI50 ([7]; read-out: pGI50 (converted)) was 26.3 µM and the CC50 [7, 23] was 100 µM. It also gave a TGI ([7]; read-out: pTGI (converted)) of 100 µM, a GI50 ([8]; read-out: GI50) of 43 µM and a CC50 [8, 22] greater than 100 µM. It also gave a TGI ([8]; read-out: TGI) of 100 µM, a GI50 ([8]; read-out: pGI50 (converted)) of 41.7 µM and a CC50 ([8]; read-out: pLC50 (converted)) greater than 100 µM. It also gave a TGI ([8]; read-out: pTGI (converted)) of 100 µM, a GI50 ([9]; read-out: GI50) of 5.6 µM and a CC50 [9, 22] of 100 µM. It also gave a TGI ([9]; read-out: TGI) of 100 µM, a GI50 ([9]; read-out: pGI50 (converted)) of 5.62 µM and a CC50 [9, 23] of 100 µM. It also gave a TGI ([9]; read-out: pTGI (converted)) of 100 µM, a GI50 ([10]; read-out: GI50) of 21 µM and a CC50 [10, 22] of 100 µM. For the same compound, the TGI ([10]; read-out: TGI) was 100 µM, the GI50 ([10]; read-out: pGI50 (converted)) was 83.2 µM and the CC50 [10, 23] was 100 µM. It also gave a TGI ([10]; read-out: pTGI (converted)) of 100 µM, a GI50 ([11]; read-out: GI50) of 3.1 µM and a CC50 [11, 22] of 100 µM. For the same compound, the TGI ([11]; read-out: TGI) was 81 µM, the GI50 ([11]; read-out: pGI50 (converted)) was 3.09 µM and the CC50 [11, 23] was 100 µM. For the same compound, the TGI ([11]; read-out: pTGI (converted)) was 100 µM, the GI50 ([12]; read-out: GI50) was 38 µM and the CC50 [12, 22] was 100 µM. The TGI ([12]; read-out: TGI) was 100 µM, the GI50 ([12]; read-out: pGI50 (converted)) was 38 µM and the CC50 [12, 23] was 100 µM. For the same compound, the TGI ([12]; read-out: pTGI (converted)) was 100 µM, the GI50 ([13]; read-out: GI50) was 22 µM and the CC50 [13, 22] was 100 µM. It also gave a TGI ([13]; read-out: TGI) of 100 µM, a GI50 ([13]; read-out: pGI50 (converted)) of 22.4 µM and a CC50 [13, 23] of 100 µM. The TGI ([13]; read-out: pTGI (converted)) was 100 µM, the GI50 ([14]; read-out: GI50) was greater than 100 µM and the TGI ([14]; read-out: TGI) was 100 µM. It also gave a GI50 ([14]; read-out: pGI50 (converted)) greater than 100 µM, a TGI ([14]; read-out: pTGI (converted)) of 100 µM and a GI50 ([15]; read-out: GI50) greater than 100 µM. The CC50 [15, 22] was 100 µM, the TGI ([15]; read-out: TGI) was 100 µM and the GI50 ([15]; read-out: pGI50 (converted)) was greater than 100 µM. The CC50 [15, 23] was 100 µM, the TGI ([15]; read-out: pTGI (converted)) was 100 µM and the GI50 ([16]; read-out: GI50) was greater than 100 µM. For the same compound, the CC50 [16, 22] was 100 µM, the TGI ([16]; read-out: TGI) was 100 µM and the GI50 ([16]; read-out: pGI50 (converted)) was greater than 100 µM. The CC50 [16, 23] was 100 µM, the TGI ([16]; read-out: pTGI (converted)) was 100 µM and the GI50 ([17]; read-out: GI50) was 93 µM. The TGI ([17]; read-out: TGI) was 100 µM, the GI50 ([17]; read-out: pGI50 (converted)) was 93.3 µM and the TGI ([17]; read-out: pTGI (converted)) was 100 µM. For the same compound, the GI50 ([18]; read-out: GI50) was 12 µM, the CC50 [18, 22] was greater than 100 µM and the TGI ([18]; read-out: TGI) was 100 µM. It also gave a GI50 ([18]; read-out: pGI50 (converted)) of 11.7 µM, a CC50 ([18]; read-out: pLC50 (converted)) greater than 100 µM and a TGI ([18]; read-out: pTGI (converted)) of 100 µM. The GI50 ([19]; read-out: GI50) was 9.5 µM, the CC50 [19, 22] was 100 µM and the TGI ([19]; read-out: TGI) was 100 µM. For the same compound, the GI50 ([19]; read-out: pGI50 (converted)) was 9.55 µM, the CC50 [19, 23] was 100 µM and the TGI ([19]; read-out: pTGI (converted)) was 100 µM. For the same compound, the GI50 ([20]; read-out: GI50) was greater than 100 µM, the CC50 [20, 22] was 100 µM and the TGI ([20]; read-out: TGI) was 100 µM. For the same compound, the GI50 ([20]; read-out: pGI50 (converted)) was greater than 100 µM, the CC50 [20, 23] was 100 µM and the TGI ([20]; read-out: pTGI (converted)) was 100 µM. It also gave a GI50 ([21]; read-out: GI50) of 5.2 µM, a TGI ([21]; read-out: TGI) of 100 µM and a GI50 ([21]; read-out: pGI50 (converted)) of 5.25 µM. For the same compound, the TGI ([21]; read-out: pTGI (converted)) was 100 µM.
